The target of series [1] is T1, Putative nitroreductase (Staphylococcus saprophyticus subsp. saprophyticus (strain ATCC 15305 / DSM20229 / NCIMB 8711 / NCTC 7292 / S-41), UniProt Q4A0P1).
T1 sequence (Q4A0P1 whole entry): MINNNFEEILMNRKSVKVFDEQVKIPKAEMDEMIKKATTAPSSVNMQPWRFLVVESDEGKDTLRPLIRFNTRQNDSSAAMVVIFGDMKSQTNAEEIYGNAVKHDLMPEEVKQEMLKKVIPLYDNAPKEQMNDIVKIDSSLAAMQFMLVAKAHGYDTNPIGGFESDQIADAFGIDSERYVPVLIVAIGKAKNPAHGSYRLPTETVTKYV
The experiment in a line: Prodrug conversion assessed Staphylococcus saprophyticus nitroreductase expressed in Escherichia coli-mediated PP (4-(hydroxyamino)phenyl)(piperidin-1-yl)methanone metabolite formation by measuring retention time of metabolite at 100 uM incubated for 15 mins by HPLC analysis. Format: ADME. To be noted: 0.25 h. In a few lines:
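Recombinant Ssap-NtrB, Ni-column purified, was used at 2.5 µg/mL. Substrate at 100 µM was reacted with 200 µM NADH in 25 mM Tris/Cl pH 7.5 with 10% DMSO at 25 °C for 15 min. The reaction was stopped 1:1 with cold acetonitrile and run on C18 RP-HPLC at 1 mL/min with a 20–80% ACN gradient. Peaks were detected at 254 and 340 nm.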

Series [2] deals with T1, Putative nitroreductase. Nature of the series: Prodrug conversion assessed Staphylococcus saprophyticus nitroreductase expressed in Escherichia coli-mediated (4-aminophenyl)(piperidin-1-yl)methanone metabolite formation by measuring retention time in presence of FDH cofactor regeneration system at 100 uM by HPLC analysis. Format: ADME. In a few lines:
(§1)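 This was a coupled regeneration reaction: 100 µM substrate in Tris/Cl pH 7.5 with 5–15% DMSO, plus 100 µM NADH, 10 µM NAD+, 0.1 mg/mL BSA, 200 µM sodium formate, 30 µg/mL Ssap-NtrB and 30 µg/mL Candida methylica FDH, at 25 °C. Aliquots were taken over time, quenched 1:1 with cold acetonitrile and analysed by C18 HPLC using program II (20→80→20% ACN). Peak areas were read at 254 and 340 nm.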

The target of series [3] is T1, Putative nitroreductase. The experiment in a line: Prodrug conversion assessed Staphylococcus saprophyticus nitroreductase expressed in Escherichia coli-mediated PP (4-(hydroxyamino)phenyl)(piperidin-1-yl)methanone metabolite formation by measuring retention time in presence of FDH cofactor regeneration system at 100 uM by HPLC analysis. In kind it is ADME. In a few lines:
as §1

The nature of series [4]: Cytotoxicity against human PC3 cells assessed as cell viability at 9 to 150 uM measured after 48 hrs by MTT assay relative to control. In kind it is cell-based, PC-3. As to conditions: read-out: Activity. In a few lines:
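They were treated for 48 h at 9, 18, 39, 78 and 150 µM, with 1% DMSO as vehicle control. Viability was read by MTT at 550 nm.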

Series [5] in a line: Cytotoxicity against human HUVEC cells assessed as cell viability at 9 to 150 uM measured after 48 hrs by MTT assay relative to control. Format: cell-based. To be noted: read-out: Activity. In a few lines:
(§2)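 Hep3B and HUVEC cells were grown in high-glucose medium with 10% heat-inactivated FBS and 2 mM glutamine at 37 °C in 5% CO2. Cells were seeded at 5x10^4 per well and left 24 h to attach. They were then exposed for 48 h to 150, 75, 39, 19 and 9 µM, with 1% DMSO as vehicle control. Viability was read by MTT at 550 nm as (OD sample/OD control)×100.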

Series [6] deals with T1, Putative nitroreductase. The experiment in a line: Prodrug conversion assessed as Staphylococcus saprophyticus nitroreductase mediated P3 metabolite formation in presence of FDH cofactor regeneration system at 100 uM by HPLC analysis. Format: ADME. As to conditions: isolated protein. In a few lines:
as §1

Series [7] addresses T1, Putative nitroreductase. Nature of the series: Substrate activity at Staphylococcus saprophyticus nitroreductase expressed in Escherichia coli assessed as retention time […] at 150 uM by HPLC analysis (0 to 5 mins at 20 % ACN, 15 to 22 min at 80% ACN, 27-32 AT 20% ACN). Format: ADME.
Series [8] addresses T2, Staphylococcus saprophyticus nitroreductase (Staphylococcus saprophyticus subsp. saprophyticus (strain ATCC 15305 / DSM20229 / NCIMB 8711 / NCTC 7292 / S-41), UniProt Q4A0P1).
T2 sequence (Q4A0P1 whole entry): T1 sequence (Q4A0P1 whole entry)
Nature of the series: Substrate activity at Staphylococcus saprophyticus nitroreductase expressed in Escherichia coli assessed as half life […] at 150 uM by HPLC analysis (0 to 5 mins at 20 % ACN, 15 to 22 min at 80% ACN, 27-32 AT 20% ACN). Format: ADME.

The target of series [9] is T1, Putative nitroreductase. The experiment in a line: Substrate activity at Staphylococcus saprophyticus nitroreductase expressed in Escherichia coli assessed as retention time in the presence of NADPH at 150 uM by HPLC analysis (0 to 5 mins at 20% ACN, 25 to 35 min at 80% ACN, 40 to 45 min at 20% ACN). In kind it is ADME.
The target in series [10] is T1, Putative nitroreductase. The experiment in a line: Prodrug conversion assessed as Staphylococcus saprophyticus nitroreductase mediated P2 metabolite formation in presence of FDH cofactor regeneration system at 100 uM by HPLC analysis. In kind it is ADME. As to conditions: isolated protein. In a few lines: as §1
Series [11] deals with T1, Putative nitroreductase. Nature of the series: Prodrug conversion assessed as Staphylococcus saprophyticus nitroreductase mediated P4 metabolite formation in presence of FDH cofactor regeneration system at 100 uM by HPLC analysis. In kind it is ADME. To be noted: isolated protein. In a few lines: as §1
Series [12] has as its target T1, Putative nitroreductase. The experiment in a line: Prodrug conversion assessed as Staphylococcus saprophyticus nitroreductase mediated P5 metabolite formation in presence of FDH cofactor regeneration system at 100 uM by HPLC analysis. Format: ADME. As to conditions: isolated protein. In a few lines: as §1
In series [13] the target is T2, Staphylococcus saprophyticus nitroreductase. Nature of the series: Substrate activity at Staphylococcus saprophyticus nitroreductase expressed in Escherichia coli assessed as half life in the presence of NADPH at 150 uM by HPLC analysis (0 to 5 mins at 20% ACN, 25 to 35 min at 80% ACN, 40 to 45 min at 20% ACN). Format: ADME.
The nature of series [14]: Cytotoxicity against human Hep3B cells assessed as cell viability at 9 to 150 uM measured after 48 hrs by MTT assay relative to control. In kind it is cell-based, Hep 3B2. As to conditions: read-out: Activity. In a few lines: as §2
Series [15] deals with T1, Putative nitroreductase. Nature of the series: Prodrug conversion assessed as Staphylococcus saprophyticus nitroreductase mediated P1 metabolite formation in presence of FDH cofactor regeneration system at 100 uM by HPLC analysis. In kind it is ADME. To be noted: isolated protein. In a few lines:
as §1

The test system of series [16] is PC-3. The experiment in a line: Cytotoxicity in human PC3 cells assessed as reduction in cell viability at 180 nM measured after 48 hrs by SRB assay. Format: cell-based. As to conditions: pc-3, 48 h, 0.18 µM. In a few lines:
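They were exposed for 48 h to prodrug alone at 180 nM final, without enzyme or NADH, with 25 mM Tris-HCl as vehicle control. Cells were fixed with 12.5% TCA for 1 h at 4 °C, stained with 0.4% SRB and read at 492 nm as % cell survival, in triplicate.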

The test system of series [17] is PC-3. Nature of the series: Cytotoxicity against human PC3 cells assessed as reduction in cell viability measured after 48 hrs in presence of Staphylococcus saprophyticus nitroreductase and NADH by SRB assay. In kind it is cell-based. As to conditions: PC-3, 48 h. In a few lines:
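Prodrug at 180, 18 or 1.8 nM was premixed with Ssap-NtrB (31 µg/mL final) and NADH (600 µM final; 900 µM for CB1954) in 25 mM Tris-HCl pH 7.5, then added for 48 h under aerobic conditions. Cells were fixed with 12.5% TCA, stained with SRB and read at 492 nm, in triplicate.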

Series [18] deals with T2, Staphylococcus saprophyticus nitroreductase. The experiment in a line: Substrate activity at Staphylococcus saprophyticus nitroreductase expressed in Escherichia coli assessed as half life […] at 100 uM by HPLC analysis (0 to 5 mins at 20 % ACN, 15 to 22 min at 80% ACN, 27-32 AT 20% ACN). In kind it is ADME.
The target in series [19] is T1, Putative nitroreductase. Nature of the series: Substrate activity at Staphylococcus saprophyticus nitroreductase expressed in Escherichia coli assessed as retention time […] at 100 uM by HPLC analysis (0 to 5 mins at 20 % ACN, 15 to 22 min at 80% ACN, 27-32 AT 20% ACN). In kind it is ADME.
Series [20] in a line: Solubility of the compound in 15% DMSO. In kind it is physicochemical.

From ChEMBL document CHEMBL4393661, “PRODRUGS FOR NITROREDUCTASE BASED CANCER THERAPY- 2: Novel amide/Ntr combinations targeting PC3 cancer cells” (Eur J Med Chem, 2019) come the findings set out here.

Regarding `O=C(c1ccc(NO)cc1)N1CCCCC1`, the Retention_time is given as 15.99 min on Putative nitroreductase [1], 22.3 min on Putative nitroreductase [2] and 14 min at Putative nitroreductase [3].

Regarding `CCN(C(C)=O)c1cc([N+](=O)[O-])cc([N+](=O)[O-])c1`, the viability at 48 h, up to 150 µM in series [4] was over 80%; in series [5] it was over 80%; in series [14], 51 to 80%. In addition, the Drug metabolism result at Putative nitroreductase [6], at Putative nitroreductase [10], on Putative nitroreductase [11], at Putative nitroreductase [12] and at Putative nitroreductase [15] was “Metabolite_Detected” throughout. The Retention_time stood at 14.55 min on Putative nitroreductase [7] and 16.85 min on Putative nitroreductase [9]. The half-life in [8] and in series [13] was under 1.2 min each time.

For `CC(=O)Nc1cc([N+](=O)[O-])cc([N+](=O)[O-])c1`, the viability at 48 h, up to 150 µM in [4], in series [5] and in series [14] was over 80% in each case. At Putative nitroreductase [7], the Retention_time is recorded as 14.4 min. Also, in [8], the half-life is under 6 min. The Activity entry in the series with PC-3 [16] was “Non-Toxic”. Besides, the 50% inhibitory concentration (IC50) in the series with PC-3 [17] was 10.7 µM.

Consider `O=C(c1ccc([N+](=O)[O-])cc1)N1CCOCC1`, for which the viability at 48 h, up to 150 µM in series [4], in series [5] and in [14] was over 80% throughout. For the same compound, the Retention time at Putative nitroreductase [1] is 16 min. Also, the Activity entry in the series on PC-3 [16] is given as “Non-Toxic”. In series [18], the half-life is under 15 min. Also, the IC50 in the series with PC-3 [17] stood at 0.00181 µM. For the same compound, on Putative nitroreductase [19], the Retention_time is reported as 15.17 min. Moreover, the solubility result in series [20] is on record as “Soluble”.
